This note sets out measurements from ChEMBL document CHEMBL1126604, “Synthesis and antiviral activity of 5-thien-2-yl-2'-deoxyuridine analogues” (1993).

Each structure is given as a SMILES string. Converted amounts (≈) assume the structure as drawn. Bounds are passed on as bounds.

The test system of the first assay is Human alphaherpesvirus 1. Put plainly: Minimum inhibitory concentration required to reduce herpes simplex virus-1 (HSV-1 (KOS)) virus-induced cytopathicity by 50%. It counts as functional.
Details: not given
On the technique in general: Protection from cytopathic effect is a common read-out in antiviral testing.
`O=c1[nH]c(=O)n([C@H]2C[C@H](O)[C@@H](CO)O2)cc1-c1ccoc1` registered an MIC of 0.5 µg/mL (≈ 1.7 µM).
Still for that read-out and setting: with `C=Cc1ccc(-c2cn([C@H]3C[C@H](O)[C@@H](CO)O3)c(=O)[nH]c2=O)s1` the figure was 1 µg/mL (≈ 2.97 µM); with `Cc1ccc(-c2cn([C@H]3C[C@H](O)[C@@H](CO)O3)c(=O)[nH]c2=O)s1`, 0.2 µg/mL (≈ 0.617 µM).

For another assay, the system named is Human alphaherpesvirus 2. Put plainly: Minimum inhibitory concentration required to reduce herpes simplex virus-2 (HSV-2 (G)) virus-induced cytopathicity by 50%. It counts as functional.
Details: not given
For the compound `O=c1[nH]c(=O)n([C@H]2C[C@H](O)[C@@H](CO)O2)cc1-c1ccoc1`, the MIC stood at 150 µg/mL (≈ 510 µM).
Same read-out and setting: the value for `C=Cc1ccc(-c2cn([C@H]3C[C@H](O)[C@@H](CO)O3)c(=O)[nH]c2=O)s1` was above 200 µg/mL; that for `Cc1ccc(-c2cn([C@H]3C[C@H](O)[C@@H](CO)O3)c(=O)[nH]c2=O)s1` was 50 µg/mL (≈ 154 µM).

The next assay has as its system Human alphaherpesvirus 1. The assay is described as follows: Minimum inhibitory concentration required to reduce thymidine kinase deficient-HSV-1 (B2006) virus-induced cytopathicity by 50%. Type of assay: functional.
Details: not given
Compound `O=c1[nH]c(=O)n([C@H]2C[C@H](O)[C@@H](CO)O2)cc1-c1ccoc1` came in with an MIC of 100 µg/mL (≈ 340 µM).
The same measure, in the same setting: with `C=Cc1ccc(-c2cn([C@H]3C[C@H](O)[C@@H](CO)O3)c(=O)[nH]c2=O)s1` the figure was above 200 µg/mL; with `Cc1ccc(-c2cn([C@H]3C[C@H](O)[C@@H](CO)O3)c(=O)[nH]c2=O)s1`, 400 µg/mL (≈ 1230 µM).

Another assay has as its system Vaccinia virus. The assay is described as follows: Minimum inhibitory concentration required to reduce vaccinia virus (VV) virus-induced cytopathicity by 50%. Type of assay: functional. The conditions noted are these: Orthopoxvirus vaccinia.
`O=c1[nH]c(=O)n([C@H]2C[C@H](O)[C@@H](CO)O2)cc1-c1ccoc1` showed an MIC above 40 µg/mL.
Same read-out and setting: with `C=Cc1ccc(-c2cn([C@H]3C[C@H](O)[C@@H](CO)O3)c(=O)[nH]c2=O)s1` the figure was 70 µg/mL (≈ 208 µM).
Still for that read-out and setting: with `Cc1ccc(-c2cn([C@H]3C[C@H](O)[C@@H](CO)O3)c(=O)[nH]c2=O)s1` the figure was above 200 µg/mL.

Test system in another assay: not listed separately
Put plainly: Minimum inhibitory concentration required to reduce virus-induced cell growth by 50%. It counts as functional. The conditions noted are these: Homo sapiens.
`O=c1[nH]c(=O)n([C@H]2C[C@H](O)[C@@H](CO)O2)cc1-c1ccoc1` registered an MIC above 50 µg/mL.
In turn, `C=Cc1ccc(-c2cn([C@H]3C[C@H](O)[C@@H](CO)O3)c(=O)[nH]c2=O)s1` registered an MIC of 3.5 µg/mL (≈ 10.4 µM).
Still for that read-out and setting: with `Cc1ccc(-c2cn([C@H]3C[C@H](O)[C@@H](CO)O3)c(=O)[nH]c2=O)s1` the figure was above 50 µg/mL.

Another assay relates to Human alphaherpesvirus 1. The assay is described as follows: Minimum inhibitory concentration required to reduce thymidine kinase deficient-HSV-1 (VMW 1837) virus-induced cytopathicity by 50%. It counts as functional.
Details: not given
`O=c1[nH]c(=O)n([C@H]2C[C@H](O)[C@@H](CO)O2)cc1-c1ccoc1` yielded an MIC above 200 µg/mL.
Still for that read-out and setting: with `C=Cc1ccc(-c2cn([C@H]3C[C@H](O)[C@@H](CO)O3)c(=O)[nH]c2=O)s1` the figure was above 200 µg/mL; with `Cc1ccc(-c2cn([C@H]3C[C@H](O)[C@@H](CO)O3)c(=O)[nH]c2=O)s1`, 150 µg/mL (≈ 462 µM).

Another assay has as its system Human alphaherpesvirus 3. The assay is described as follows: Minimum inhibitory concentration required to reduce TK-VZV (07-1) virus-induced cytopathicity by 50%. Type of assay: functional.
Details: not given
As to `O=c1[nH]c(=O)n([C@H]2C[C@H](O)[C@@H](CO)O2)cc1-c1ccoc1`, the MIC was above 40 µg/mL.
In turn, `C=Cc1ccc(-c2cn([C@H]3C[C@H](O)[C@@H](CO)O3)c(=O)[nH]c2=O)s1` registered an MIC of 7 µg/mL (≈ 20.8 µM).
On the same count and under the same terms, the value for `Cc1ccc(-c2cn([C@H]3C[C@H](O)[C@@H](CO)O3)c(=O)[nH]c2=O)s1` was above 40 µg/mL.

In another assay the test system is Cell line. The assay is described as follows: Minimum concentration required to cause a microscopically detectable alteration of cell morphology. It counts as functional. The conditions noted are these: Homo sapiens. The gist of the method: (§1)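 Cytotoxicity read as the minimum concentration causing a microscopically detectable alteration of normal cell morphology. Cells were human embryonic skin-muscle (E6SM) or human embryonic lung (HEL), seeded in 96-well plates.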
In the case of `C=Cc1ccc(-c2cn([C@H]3C[C@H](O)[C@@H](CO)O3)c(=O)[nH]c2=O)s1`, the MIC amounted to 400 µg/mL (≈ 1190 µM).
The same measure, in the same setting: with `Cc1ccc(-c2cn([C@H]3C[C@H](O)[C@@H](CO)O3)c(=O)[nH]c2=O)s1` the figure was above 200 µg/mL.

The subject of the next assay is Human alphaherpesvirus 1. The assay is described as follows: Minimum inhibitory concentration required to reduce herpes simplex virus-1 (HSV-1 (McIntyre)) virus-induced cytopathicity by 50%. It counts as functional.
Details: not given
`O=c1[nH]c(=O)n([C@H]2C[C@H](O)[C@@H](CO)O2)cc1-c1ccoc1` came in with an MIC of 0.07 µg/mL (≈ 0.238 µM).
Still for that read-out and setting: the value for `Cc1ccc(-c2cn([C@H]3C[C@H](O)[C@@H](CO)O3)c(=O)[nH]c2=O)s1` was 0.7 µg/mL (≈ 2.16 µM).

For a further assay, the system named is Human alphaherpesvirus 3. The assay is described as follows: Minimum inhibitory concentration required to reduce TK-VZV (YS/R) virus-induced cytopathicity by 50%. It counts as functional.
Details: not given
For `O=c1[nH]c(=O)n([C@H]2C[C@H](O)[C@@H](CO)O2)cc1-c1ccoc1`, the MIC is above 40 µg/mL.
The same measure, in the same setting: with `C=Cc1ccc(-c2cn([C@H]3C[C@H](O)[C@@H](CO)O3)c(=O)[nH]c2=O)s1` the figure was 10 µg/mL (≈ 29.7 µM); with `Cc1ccc(-c2cn([C@H]3C[C@H](O)[C@@H](CO)O3)c(=O)[nH]c2=O)s1`, above 40 µg/mL.

The next assay concerns Human alphaherpesvirus 2. The assay is described as follows: Minimum inhibitory concentration required to reduce herpes simplex virus-2 (HSV-2 (Lyons)) virus-induced cytopathicity by 50%. It counts as functional.
Details: not given
`O=c1[nH]c(=O)n([C@H]2C[C@H](O)[C@@H](CO)O2)cc1-c1ccoc1`: the MIC amounted to 30 µg/mL (≈ 102 µM).
Take `Cc1ccc(-c2cn([C@H]3C[C@H](O)[C@@H](CO)O3)c(=O)[nH]c2=O)s1`: the MIC came out at 20 µg/mL (≈ 61.7 µM).

For a further assay, the system named is Human alphaherpesvirus 3. The assay is described as follows: Minimum inhibitory concentration required to reduce Varicella-Zoster virus (VZV (Oka)) virus-induced cytopathicity by 50%. It counts as functional.
Details: not given
Compound `O=c1[nH]c(=O)n([C@H]2C[C@H](O)[C@@H](CO)O2)cc1-c1ccoc1` had an MIC of 50 µg/mL (≈ 170 µM).
Compound `C=Cc1ccc(-c2cn([C@H]3C[C@H](O)[C@@H](CO)O3)c(=O)[nH]c2=O)s1` gave an MIC of 7 µg/mL (≈ 20.8 µM).
`Cc1ccc(-c2cn([C@H]3C[C@H](O)[C@@H](CO)O3)c(=O)[nH]c2=O)s1` gave an MIC of 0.08 µg/mL (≈ 0.247 µM).

For the next assay, the system named is Human alphaherpesvirus 2. Put plainly: Minimum inhibitory concentration required to reduce herpes simplex virus-2 (HSV-2 (196)) virus-induced cytopathicity by 50%. Type of assay: functional.
Details: not given
`O=c1[nH]c(=O)n([C@H]2C[C@H](O)[C@@H](CO)O2)cc1-c1ccoc1` came in with an MIC of 150 µg/mL (≈ 510 µM).
On to `Cc1ccc(-c2cn([C@H]3C[C@H](O)[C@@H](CO)O3)c(=O)[nH]c2=O)s1`, for which the MIC was found to be 150 µg/mL (≈ 462 µM).

In the next assay the test system is Cytomegalovirus. The assay is described as follows: Minimum inhibitory concentration required to reduce cytomegalo virus (CMV (AD-169)) virus-induced cytopathicity by 50%. It counts as functional. The conditions noted are these: Human betaherpesvirus 5.
`O=c1[nH]c(=O)n([C@H]2C[C@H](O)[C@@H](CO)O2)cc1-c1ccoc1` displayed an MIC of 80 µg/mL (≈ 272 µM).
`C=Cc1ccc(-c2cn([C@H]3C[C@H](O)[C@@H](CO)O3)c(=O)[nH]c2=O)s1`: the MIC is above 1 µg/mL.
`Cc1ccc(-c2cn([C@H]3C[C@H](O)[C@@H](CO)O3)c(=O)[nH]c2=O)s1` showed an MIC above 40 µg/mL.

A further assay relates to Human alphaherpesvirus 1. The assay is described as follows: Minimum inhibitory concentration required to reduce herpes simplex virus-1 (HSV-1 (F)) virus-induced cytopathicity by 50%. Type of assay: functional.
Details: not given
Consider `O=c1[nH]c(=O)n([C@H]2C[C@H](O)[C@@H](CO)O2)cc1-c1ccoc1`, for which the MIC turned out to be 0.5 µg/mL (≈ 1.7 µM).
Same read-out and setting: the value for `Cc1ccc(-c2cn([C@H]3C[C@H](O)[C@@H](CO)O3)c(=O)[nH]c2=O)s1` was 0.2 µg/mL (≈ 0.617 µM).

For a further assay, the system named is Vesicular stomatitis virus. The assay is described as follows: Minimum inhibitory concentration required to reduce VSV virus-induced cytopathicity by 50%. It counts as functional.
Details: not given
Regarding `O=c1[nH]c(=O)n([C@H]2C[C@H](O)[C@@H](CO)O2)cc1-c1ccoc1`, the MIC was above 200 µg/mL.
The same measure, in the same setting: with `C=Cc1ccc(-c2cn([C@H]3C[C@H](O)[C@@H](CO)O3)c(=O)[nH]c2=O)s1` the figure was above 200 µg/mL; with `Cc1ccc(-c2cn([C@H]3C[C@H](O)[C@@H](CO)O3)c(=O)[nH]c2=O)s1`, above 400 µg/mL.

Another assay deals with Cytomegalovirus. Put plainly: Minimum inhibitory concentration required to reduce cytomegalo virus (CMV (Davis)) virus-induced cytopathicity by 50%. The conditions noted are these: Human betaherpesvirus 5. Type of assay: functional.
Take `O=c1[nH]c(=O)n([C@H]2C[C@H](O)[C@@H](CO)O2)cc1-c1ccoc1`: the MIC was 80 µg/mL (≈ 272 µM).
The same measure, in the same setting: the value for `C=Cc1ccc(-c2cn([C@H]3C[C@H](O)[C@@H](CO)O3)c(=O)[nH]c2=O)s1` was above 1 µg/mL.
In the case of `Cc1ccc(-c2cn([C@H]3C[C@H](O)[C@@H](CO)O3)c(=O)[nH]c2=O)s1`, the MIC is above 40 µg/mL.

The subject of another assay is Cell line. Put plainly: Minimum concentration required to cause a microscopically detectable alteration of human cells morphology. Type of assay: functional.
Details: not given
A digest of the protocol:
as §1
In turn, `O=c1[nH]c(=O)n([C@H]2C[C@H](O)[C@@H](CO)O2)cc1-c1ccoc1` registered an MIC above 40 µg/mL.
